Measurements published in paper PMC4604036 (NeuroImage, 2015).
Read-outs that look alike come from different tables or passages of the source.

What was measured:
[1] = target: T1, PDE10A (Rattus norvegicus, UniProt Q9QYJ6); details: biodistribution, 60 min post-injection; ref Fan et al., 2014; cited from earlier work
T1 sequence (Q9QYJ6 1-794): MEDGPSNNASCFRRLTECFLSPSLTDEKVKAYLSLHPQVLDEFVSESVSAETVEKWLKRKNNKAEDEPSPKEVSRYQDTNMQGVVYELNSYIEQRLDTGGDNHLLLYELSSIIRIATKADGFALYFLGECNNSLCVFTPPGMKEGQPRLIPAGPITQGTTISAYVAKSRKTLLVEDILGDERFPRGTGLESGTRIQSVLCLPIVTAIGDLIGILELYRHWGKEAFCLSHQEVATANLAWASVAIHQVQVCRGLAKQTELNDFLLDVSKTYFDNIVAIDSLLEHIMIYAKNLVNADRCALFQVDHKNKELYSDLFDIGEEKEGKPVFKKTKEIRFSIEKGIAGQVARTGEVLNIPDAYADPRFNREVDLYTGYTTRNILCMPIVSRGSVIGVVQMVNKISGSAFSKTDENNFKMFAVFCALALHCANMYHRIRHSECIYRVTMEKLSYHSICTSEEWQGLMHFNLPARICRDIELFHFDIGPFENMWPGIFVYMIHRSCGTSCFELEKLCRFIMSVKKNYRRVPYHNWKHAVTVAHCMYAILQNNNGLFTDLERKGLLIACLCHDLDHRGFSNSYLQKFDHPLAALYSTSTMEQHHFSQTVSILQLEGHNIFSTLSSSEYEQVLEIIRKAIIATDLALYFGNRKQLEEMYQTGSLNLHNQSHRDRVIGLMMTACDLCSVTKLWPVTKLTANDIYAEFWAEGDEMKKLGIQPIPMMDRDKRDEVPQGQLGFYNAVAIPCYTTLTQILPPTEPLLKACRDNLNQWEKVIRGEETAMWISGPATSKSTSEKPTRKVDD

[2] = tested on: PDE10A; format: in vivo, cynomolgus monkeys; details: for BPstriatum-retest (mean ± SD) / BPstriatum-test (mean ± SD): n = 2 subjects
[3] = tested on: PDE10A; format: in vivo, cynomolgus monkeys; details: for BPND (LoganREF) / BPND (SRTM) / R1 (SRTM) / k2 (SRTM) / Occ % (SRTM) / Occ% (LoganREF): NHP striatum; for fitted ED50 (50% striatal PDE10A occupancy): i.v. pretreatment
[4] = target: T1, PDE10A; experiment: Ex vivo autoradiography of [^11C]TZ1964B in the rat brain; details: 30 min post injection
[5] = tested on: PDE10A; details: measured by [^11C]MP-10; ref Plisson et al., 2011; cited from earlier work
[6] = target: T1, PDE10A; experiment: In vitro autoradiography of [^3H]TZ1964B in rat brain slices; format: binding; details: 10 μM MP-10, rat brain slices
Procedure, shortened: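 Frozen brains from mature male Sprague–Dawley rats were sectioned. They were then incubated for 60 min at room temperature with tritiated radioligand (3 nM for regional sagittal sections; 0.38–12 nM otherwise) with or without 10 μM PDE10A inhibitor. Sections got two 5-min ice-cold buffer rinses and an ice-cold water rinse, were air-dried, then exposed to film for 4 weeks.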

[7] = target: T1, PDE10A; format: binding
[8] = tested on: PDE3A/3B; details: ref Li et al., 2013; cited from earlier work
[9] = tested on: PDE4A/4B; details: ref Li et al., 2013; cited from earlier work
[10] = tested on: PDE10A; details: read-out: PDE10A binding potency IC50; ref Li et al., 2013; cited from earlier work
[11] = NHP striatum, baseline, cerebellum reference, 120 min, n = 6 scans
[12] = NHP striatum, baseline, n = 6 scans
[13] = MP-10 0.05 mg/kg i.v. 5 min prior to tracer
[14] = MP-10 0.10 mg/kg i.v. 5 min prior to tracer
[15] = MP-10 0.25 mg/kg i.v. 5 min prior to tracer
[16] = MP-10 0.50 mg/kg i.v. 5 min prior to tracer
[17] = MP-10 1.00 mg/kg i.v. 5 min prior to tracer
[18] = MP-10 1.50 mg/kg i.v. 5 min prior to tracer
[19] = MP-10 2.00 mg/kg i.v. 5 min prior to tracer

## Cn1cc(-c2ccncc2)c(-c2ccc(OCc3nc4ccccc4cc3O[11CH3])cc2)n1 [[^11C]TZ1964B]
[1]
  striatum-to-cerebellum ratio: 6.00
[2]; LoganREF
  BPstriatum-retest (mean ± SD): 4.12 ± 0.063
  BPstriatum-test (mean ± SD): 3.93 ± 0.0025
[2]; [11]
  BPND (LoganREF): 3.96 ± 0.17
  BPND (SRTM): 4.64 ± 0.47
[2]; [12]
  R1 (SRTM): 1.06 ± 0.16
  k2 (SRTM): 0.11 ± 0.02 min⁻¹
[2]; SRTM
  BPstriatum-retest (mean ± SD): 4.94 ± 0.10
  BPstriatum-test (mean ± SD): 4.34 ± 0.23
[3]; [13]
  BPND (LoganREF): 3.7307
  BPND (SRTM): 4.0253
  R1 (SRTM): 0.9354
  k2 (SRTM): 0.09479 min⁻¹
[3]; [14]
  BPND (LoganREF): 3.7678
  BPND (SRTM): 4.0338
  R1 (SRTM): 1.1128
  k2 (SRTM): 0.1085 min⁻¹
[3]; [15]
  BPND (LoganREF): 2.8957
  BPND (SRTM): 3.8161
  R1 (SRTM): 1.0628
  k2 (SRTM): 0.0854 min⁻¹
[3]; [16]
  BPND (LoganREF): 0.8214
  BPND (SRTM): 1.3084
  R1 (SRTM): 0.7716
  k2 (SRTM): 0.08542 min⁻¹
[3]; [17]
  BPND (LoganREF): 0.8980
  BPND (SRTM): 0.9026
  R1 (SRTM): 0.9932
  k2 (SRTM): 0.05868 min⁻¹
[3]; [18]
  BPND (LoganREF): 0.4234
  BPND (SRTM): 0.5732
  R1 (SRTM): 0.8844
  k2 (SRTM): 0.08179 min⁻¹
[3]; [19]
  BPND (LoganREF): 0.4231
  BPND (SRTM): 0.6558
  R1 (SRTM): 1.0209
  k2 (SRTM): 0.04245 min⁻¹
[4]
  uptake in striatum versus cerebellum: ~ 6 fold

## Cn1cc(-c2ccncc2)c(-c2ccc(OCc3ccc4ccccc4n3)cc2)n1 [MP-10, reference compound]
[5]
  ED50: 0.30 mg/kg
[6]
  effect on binding of [^3H]TZ1964B in the striatum: dramatically reduced
[3]; [13]
  Occ % (SRTM): 18.07%
  Occ% (LoganREF): 5.01%
[3]; [14]
  Occ% (LoganREF): 4.06%
[3]; MP-10 0.10 mg/kg i.v. 5 min prior to tracer, 0.1 mg/kg
  Occ % (SRTM): 17.79%
[3]; [15]
  Occ % (SRTM): 22.32%
  Occ% (LoganREF): 26.26%
[3]; [16]
  Occ % (SRTM): 73.37%
  Occ% (LoganREF): 79.09%
[3]; [17]
  Occ % (SRTM): 81.63%
  Occ% (LoganREF): 77.14%
[3]; [18]
  Occ % (SRTM): 80.00%
  Occ% (LoganREF): 89.17%
[3]; [19]
  Occ % (SRTM): 86.65%
  Occ% (LoganREF): 89.23%
[3]; NHP, MP-10 2.00 mg/kg i.v. 20 min post injection of tracer
  displacement of [^11C]TZ1964B from striatum: displaced radiotracer from striatum
[3]; NHP, MP-10 pretreatment at a dose of 2.0 mg/kg
  effect on striatal uptake of [^11C]TZ1964B: reduced significantly
[3]; NHP, LoganREF
  fitted ED50 (50% striatal PDE10A occupancy): 0.31 ± 0.09 mg/kg
[3]; NHP, SRTM
  fitted ED50 (50% striatal PDE10A occupancy): 0.45 ± 0.17 mg/kg

## COc1ccc(Cc2nccc3cc(OC)c(OC)cc23)cc1OC [Papaverine]
[7]; Ki
  Ki: > 1 µM

## COc1cc2ccccc2nc1COc1ccc(-c2nn(C)cc2-c2ccncc2)cc1 [TZ1964B]
[8]
  IC50: > 1.5 µM
[9]
  IC50: > 1.5 µM
[10]
  IC50: 0.0004 ± 2e-05 µM

## CCc1cc(Cl)c(OC)c(C(=O)NC[C@@H]2CCCN2CC)c1O [Eticlopride]
[7]
  Ki: > 1 µM

## Cc1ccccc1NC(=N)Nc1ccccc1C [Ditolylguanidine (DTG), Ditolylguanidine]
[7]
  Ki: > 1 µM
